The structures appear in SMILES notation.

Data set [1] deals with Pneumocystis carinii. Put plainly: Antimicrobial activity against Pneumocystis carinii assessed as ATP levels after 72 hrs by luciferase assay. Type of data set: functional, organism-based. In short, it runs like this: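 P. carinii organism preparations screened before use for microbial contamination, ATP content, karyotype and host cell content. Compounds incubated with organisms for 72 h, then ATP measured as relative light units. Each concentration tested in triplicate wells and averaged, with triplicate runs using separate organism isolation batches. Activity averaged from at least three determinations.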

The test system of data set [2] is Plasmodium falciparum. Put plainly: Antiplasmodial activity against chloroquine-resistant Plasmodium falciparum W2. Type of data set: functional, organism-based. In a few lines:
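Parasite development assay against P. falciparum W2, run by the authors' earlier method. Values in μM, each the average of at least three determinations.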

Data set [3] in a line: Half life of hydrolysis in buffer at pH 7.4. Type of data set: ADME. In short, it runs like this:
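Hydrolytic stability followed in pH 7.4 buffer at 37 °C; half-life derived from the decay.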

The IC50 is the concentration that gives 50% inhibition. `COc1cc(NC(C)CCCN2C(=O)[C@H](Cc3ccccc3)NC2(C)C)c2ncccc2c1` (some centres not stated): the IC50 in data set [1] (Pneumocystis carinii, 72 h) is 32 µM; in data set [2], over 50 µM.

Broadly, the half-life is how long it takes for the measured level to halve. As for `COc1cc(NC(C)CCCN2C(=O)[C@H](C(C)C)NC23CCCCCC3)c2ncccc2c1` (some centres not stated), the IC50 in data set [1] (Pneumocystis carinii, 72 h) is 6 µM; in data set [2] it was 8.89 µM. For the same compound, the half-life in data set [3] was over 240 h.

Take `COc1cc(NC(C)CCCN2C(=O)[C@H](C(C)C)NC23CCCCC3)c2ncccc2c1` (some centres not stated): the IC50 in data set [1] (Pneumocystis carinii, 72 h) was 26 µM; in data set [2] it was over 50 µM.

`COc1cc(NC(C)CCCN2C(=O)[C@H](C(C)C)NC23CCCC3)c2ncccc2c1` (some centres not stated): the IC50 in data set [1] (Pneumocystis carinii, 72 h) is 23 µM; in data set [2], over 50 µM.

As for `COc1cc(NC(C)CCCN2C(=O)[C@H](Cc3ccccc3)NC23CCCC3)c2ncccc2c1` (some centres not stated), the IC50 in data set [1] (Pneumocystis carinii, 72 h) is 12 µM; in data set [2], over 50 µM.

`COc1cc(NC(C)CCCN2C(=O)[C@H](C)NC2(C)C)c2ncccc2c1` (some centres not stated): the IC50 was 226 µM in data set [1] (Pneumocystis carinii, 72 h) and over 50 µM in data set [2].

In the case of `COc1cc(NC(C)CCCN2C(=O)[C@H](CC(C)C)NC23CCCCCC3)c2ncccc2c1` (some centres not stated), the IC50 in data set [1] (Pneumocystis carinii, 72 h) was found to be 4.1 µM; in data set [2], 2.63 µM.

Regarding `COc1cc(NC(C)CCCN2C(=O)[C@H](C)NC23CCC(C)CC3)c2ncccc2c1` (some centres not stated), the IC50 in data set [1] (Pneumocystis carinii, 72 h) stood at 23 µM.

With `COc1cc(NC(C)CCCN2C(=O)CNC23CCCCC3)c2ncccc2c1` (configuration not stated), the IC50 is 43 µM in data set [1] (Pneumocystis carinii, 72 h) and over 50 µM in data set [2].

As for `COc1cc(NC(C)CCCN2C(=O)[C@H](C)NC23CCCCCC3)c2ncccc2c1` (some centres not stated), the IC50 stood at 1.9 µM in data set [1] (Pneumocystis carinii, 72 h) and 2.42 µM in data set [2].

With `COc1cc(NC(C)CCCN2C(=O)CNC2(C)C)c2ncccc2c1` (configuration not stated), the IC50 in data set [1] (Pneumocystis carinii, 72 h) is 23 µM; in data set [2], 9.08 µM.

Take `COc1cc(NC(C)CCCN2C(=O)[C@H](C(C)C)NC2(C)C)c2ncccc2c1` (some centres not stated): the IC50 in data set [1] (Pneumocystis carinii, 72 h) was 40 µM; in data set [2], over 50 µM.

`COc1cc(NC(C)CCCN2C(=O)C(Cc3ccccc3)NC2c2ccccc2C)c2ncccc2c1` (stereo in doubt; 2m1): the IC50 in data set [1] amounted to 21 µM.

With `COc1cc(NC(C)CCCN2C(=O)C(Cc3ccccc3)NC2c2ccccc2C)c2ncccc2c1` (stereo in doubt; 2m2), the IC50 in data set [1] (Pneumocystis carinii, 72 h) amounted to 13 µM.

`COc1cc(NC(C)CCCN)c2ncccc2c1` (configuration not stated) [PRIMAQUINE]: the IC50 in data set [1] (Pneumocystis carinii, 72 h) is 2.5 µM.

The record behind these values is ChEMBL document CHEMBL1142287, “Anti-Pneumocystis carinii and antiplasmodial activities of primaquine-derived imidazolidin-4-ones” (Bioorg Med Chem Lett, 2008).
